Source: ChEMBL document CHEMBL3804768, “Structure-Activity Relationship Studies of Mitogen Activated Protein Kinase Interacting Kinase (MNK) 1 and 2 and BCR-ABL1 Inhibitors Targeting Chronic Myeloid Leukemic Cells” (J Med Chem, 2016)
Converted amounts (≈) assume the structure as drawn.

Assays:
Bcr/Abl fusion protein = Bcr/Abl fusion protein (Homo sapiens, UniProt P00519); test: Inhibition of BCR fused full length human recombinant N-terminal His-tagged ABL (2 to 1130 residues) expressed in baculovirus expression system using FL-peptide 2 substrate preincubated for 10 mins followed by substrate addition measured after 60 mins by mobility shift assay
[1] = target: MAP kinase-interacting serine/threonine-protein kinase 2 (Homo sapiens, UniProt Q9HBH9); test: Inhibition of N-terminal GST-tagged MNK2 kinase domain (72 to 385 residues) (unknown origin) expressed in Escherichia coli BL21(DE3) cells using JH3 peptide substrate preincubated for 10 mins followed by substrate addition measured after 60 mins by mobility shift assay
Chain of MAP kinase-interacting serine/threonine-protein kinase 2 (Q9HBH9 whole entry, the tested form may be a part): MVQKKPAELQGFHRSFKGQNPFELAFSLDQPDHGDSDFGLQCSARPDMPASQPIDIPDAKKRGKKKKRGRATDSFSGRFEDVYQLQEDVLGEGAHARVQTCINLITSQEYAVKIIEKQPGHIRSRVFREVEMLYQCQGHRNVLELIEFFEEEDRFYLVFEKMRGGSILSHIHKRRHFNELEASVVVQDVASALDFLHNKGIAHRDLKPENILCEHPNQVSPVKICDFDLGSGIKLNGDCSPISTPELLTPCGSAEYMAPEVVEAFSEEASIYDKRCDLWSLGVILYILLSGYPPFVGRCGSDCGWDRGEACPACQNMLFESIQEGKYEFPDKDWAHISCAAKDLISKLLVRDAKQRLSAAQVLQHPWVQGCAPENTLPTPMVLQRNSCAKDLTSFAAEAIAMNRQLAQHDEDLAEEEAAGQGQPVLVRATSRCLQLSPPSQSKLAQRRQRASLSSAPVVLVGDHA

[2] = target: MAP kinase-interacting serine/threonine-protein kinase 1 (Homo sapiens, UniProt Q9BUB5); test: Inhibition of N-terminal GST-tagged MNK1 kinase domain (37 to 341 residues) (unknown origin) expressed in Escherichia coli BL21(DE3) cells using JH3 peptide substrate preincubated for 10 mins followed by substrate addition measured after 60 mins by mobility shift assay
Chain of MAP kinase-interacting serine/threonine-protein kinase 1 (Q9BUB5 whole entry, the tested form may be a part): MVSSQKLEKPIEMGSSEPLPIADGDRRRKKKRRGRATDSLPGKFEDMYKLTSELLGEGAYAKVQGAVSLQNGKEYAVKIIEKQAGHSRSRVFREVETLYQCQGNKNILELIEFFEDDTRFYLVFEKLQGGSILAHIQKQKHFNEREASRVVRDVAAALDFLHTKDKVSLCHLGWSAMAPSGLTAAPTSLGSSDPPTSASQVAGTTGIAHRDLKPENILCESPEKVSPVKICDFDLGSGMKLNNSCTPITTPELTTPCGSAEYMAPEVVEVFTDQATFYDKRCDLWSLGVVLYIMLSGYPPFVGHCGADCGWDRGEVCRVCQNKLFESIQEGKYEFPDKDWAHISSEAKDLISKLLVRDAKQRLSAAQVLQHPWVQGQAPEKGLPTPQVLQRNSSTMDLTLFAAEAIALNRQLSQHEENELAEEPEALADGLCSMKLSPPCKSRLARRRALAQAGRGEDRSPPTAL

[3] = target: Tyrosine-protein kinase ABL1 (Homo sapiens, UniProt P00519, T315I); test: Inhibition of full length human recombinant N-terminal His-tagged ABL (2 to 1130 residues) T315I mutant expressed in baculovirus expression system using FL-peptide 2 substrate preincubated for 10 mins followed by substrate addition measured after 60 mins by mobility shift assay
Outline: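 Buffer is 100 mM HEPES pH 7.5, 10 mM MgCl2, 0.004% Tween 20, 1 mM DTT, 0.003% Brij L23. Enzyme and compound sit 10 min before ATP/substrate is added. The reaction runs 60 min at room temperature, is stopped with 10 mM EDTA, and is read by mobility shift.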

K562 [4] = test: Antiproliferative activity against human K562 cells over expressing eIF4E after 48 hrs by Cell-Titer-Glo luminescent cell viability assay; assay type: functional; settings: K562, 48 h
Outline: (§1)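 Cells seeded at 5000 per well in growth medium, exposed to serial doses from 0.003 μM to 50 μM for 48 h at 37 °C, 5% CO2. Viability was read by CellTiter-Glo luminescence and GI50 taken from the dose-response curve. Dose response was run in triplicate and the curve repeated twice. K562 eIF4E-overexpressing cells were cultured in RPMI with 10% FBS.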

[5] = target: MAP kinase-interacting serine/threonine-protein kinase 1/2 (Homo sapiens, UniProt Q9HBH9+Q9BUB5); test: Inhibition of MNK1/MNK2 in human HeLa cells assessed as reduction in phosphorylation of eIF4E at Ser209 after 2 hrs by AlphaScreen SureFire assay; assay type: cell-based
Outline: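 HeLa cells were grown in DMEM with 10% FBS and penicillin/streptomycin, seeded at 30,000 per well and left 24 h. They were then exposed to serially diluted compound in serum-free DMEM for 2 h at 37 °C and lysed with shaking for 20 min. Phospho-eIF4E Ser209 was read by AlphaScreen SureFire with 2 h acceptor and 2 h donor steps at room temperature. Dose response was run in triplicate.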

Cytochrome P450 3A4 = Cytochrome P450 3A4 (Homo sapiens, UniProt P08684); test: Inhibition of CYP3A4 (unknown origin); assay type: ADME
Chain of Cytochrome P450 3A4 (P08684 whole entry): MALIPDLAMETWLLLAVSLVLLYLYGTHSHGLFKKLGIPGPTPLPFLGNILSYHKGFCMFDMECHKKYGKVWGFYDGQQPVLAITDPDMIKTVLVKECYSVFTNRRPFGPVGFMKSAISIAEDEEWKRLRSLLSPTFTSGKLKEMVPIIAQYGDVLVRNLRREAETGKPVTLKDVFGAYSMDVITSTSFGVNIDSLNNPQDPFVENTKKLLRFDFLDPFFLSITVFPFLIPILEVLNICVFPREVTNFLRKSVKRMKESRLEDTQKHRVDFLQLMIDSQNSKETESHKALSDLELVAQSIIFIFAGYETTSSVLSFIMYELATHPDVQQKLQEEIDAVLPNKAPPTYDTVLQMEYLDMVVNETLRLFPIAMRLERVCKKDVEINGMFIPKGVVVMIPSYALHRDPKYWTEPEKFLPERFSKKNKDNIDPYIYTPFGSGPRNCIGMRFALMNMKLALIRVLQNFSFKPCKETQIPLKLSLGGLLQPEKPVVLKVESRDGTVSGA

Cytochrome P450 2D6 = Cytochrome P450 2D6 (Homo sapiens, UniProt P10635); test: Inhibition of CYP2D6 (unknown origin); assay type: ADME
Chain of Cytochrome P450 2D6 (P10635 whole entry): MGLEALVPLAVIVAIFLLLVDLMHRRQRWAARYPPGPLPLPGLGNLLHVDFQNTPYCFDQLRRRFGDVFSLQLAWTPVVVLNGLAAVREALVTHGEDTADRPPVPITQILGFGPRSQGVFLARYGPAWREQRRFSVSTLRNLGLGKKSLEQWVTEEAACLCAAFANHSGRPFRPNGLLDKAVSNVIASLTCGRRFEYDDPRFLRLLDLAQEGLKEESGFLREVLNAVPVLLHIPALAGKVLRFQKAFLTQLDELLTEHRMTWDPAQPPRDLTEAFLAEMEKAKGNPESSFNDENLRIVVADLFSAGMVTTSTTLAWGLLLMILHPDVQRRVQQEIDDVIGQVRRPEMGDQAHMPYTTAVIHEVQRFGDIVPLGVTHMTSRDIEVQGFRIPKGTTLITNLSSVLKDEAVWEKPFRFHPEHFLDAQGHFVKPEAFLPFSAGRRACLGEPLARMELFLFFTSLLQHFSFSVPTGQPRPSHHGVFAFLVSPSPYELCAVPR

[6] = Permeability of compound by PAMPA; assay type: ADME; settings: read-out: permeability
[7] = Thermodynamic solubility in pH 4 pION buffer at 500 uM incubated for 18 hrs by UV-spectrophotometry; assay type: physicochemical; settings: read-out: Therm_solubility
K562 [8] = test: Antitumor activity against human K562 cells over expressing eIF4E xenografted in NOD-SCID mouse assessed as tumor growth inhibition at 200 mg/kg, po qd administered through oral gavage for 14 days relative to control; assay type: functional; settings: 336 h, read-out: TGI
Outline: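 Female SCID mice, 7-10 weeks old, received 1 x 10^7 K562 eIF4E-overexpressing cells subcutaneously. At tumor volumes of 75-245 mm³ (w²×l/2) mice were randomized and gavaged once daily for 14 days at 10 mL/kg.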

[9] = Antiproliferative activity against human BV173 cells after 48 hrs by Cell-Titer-Glo luminescent cell viability assay; assay type: functional; settings: BV-173, 48 h; outline: as §1
K562 [10] = test: Antiproliferative activity against human K562 cells after 48 hrs by Cell-Titer-Glo luminescent cell viability assay; assay type: functional; settings: K562, 48 h; outline: as §1
[11] = Antiproliferative activity against human JURL-MK1 cells after 48 hrs by Cell-Titer-Glo luminescent cell viability assay; assay type: functional; settings: JURL-MK1, 48 h
[12] = Antiproliferative activity against human KCL22 cells after 48 hrs by Cell-Titer-Glo luminescent cell viability assay; assay type: functional; settings: KCL-22, 48 h
[13] = Antiproliferative activity against human EM2 cells after 48 hrs by Cell-Titer-Glo luminescent cell viability assay; assay type: functional; settings: EM-2, 48 h; outline: as §1
[14] = Thermodynamic solubility in pH 7 pION buffer at 500 uM incubated for 18 hrs by UV-spectrophotometry; assay type: physicochemical; settings: read-out: Therm_solubility

Compound | IC50 (Bcr/Abl fusion protein) | IC50 [1] | IC50 [2] | GI50 (K562 [4]) | IC50 [5] | other results
CC(C)C(=O)Nc1ccc(-c2ccc(NCC(=O)Nc3ccc(CN4CCNCC4)c(C(F)(F)F)c3)cc2)cn1 | > 10000 nM | 130 nM | 7700 nM | 3300 nM | 860 nM | IC50 [3]: > 10000 nM
O=C(CNc1ccc(-c2ccc(NC(=O)C3CC3)nc2)cc1)Nc1ccc(CN2CCNCC2)c(C(F)(F)F)c1 | 210 nM | 8 nM | 510 nM | 80 nM | 320 nM | IC50 (Cytochrome P450 3A4): 1100 nM; IC50 (Cytochrome P450 2D6): > 20000 nM; Papp [6]: 5.53 ×10⁻⁶ cm/s; solubility thermodynamic at 18 h, 500 µM [7]: 109 µg/mL (≈ 197 µM); IC50 [3]: 100 nM
CCN1CCN(Cc2ccc(NC(=O)COc3ccc(-c4cccnc4)cc3)cc2C2CC2)CC1 | > 10000 nM | 130 nM | > 10000 nM | – | – | –
Cc1ccc(NC(=O)c2ccc(CN3CCN(C)CC3)cc2)cc1Nc1nccc(-c2cccnc2)n1 [IMATINIB] | – | – | – | – | – | inhibition in vivo at 200 mg/kg (K562 [8]): 57%; GI50 [9]: 100 nM; GI50 (K562 [10]): 200 nM; GI50 [11]: 60 nM; GI50 [12]: 430 nM; GI50 [13]: 260 nM
CCC1CCN(Cc2ccc(NC(=O)COc3ccc(-c4cccnc4)cc3)cc2C(F)(F)F)CC1 | > 10000 nM | 82 nM | 4510 nM | – | – | –
CCN1CCN(Cc2ccc(NC(=O)COc3ccc(-c4ccc(NC(C)=O)nc4)cc3)cc2C(F)(F)F)CC1 | 390 nM | 33 nM | 5680 nM | 100 nM | 680 nM | IC50 [3]: 170 nM
CCN1CCN(Cc2ccc(NC(=O)CNc3ccc(-c4ccc(NC(C)=O)nc4)cc3)cc2C(F)(F)F)CC1 | 380 nM | 44 nM | 5980 nM | 340 nM | 320 nM | IC50 (Cytochrome P450 3A4): 3200 nM; solubility thermodynamic at 18 h, 500 µM [14]: 0.6 µg/mL (≈ 1.08 µM); IC50 (Cytochrome P450 2D6): > 20000 nM; Papp [6]: 26.2 ×10⁻⁶ cm/s; IC50 [3]: 90 nM
O=C(COc1ccc(-c2cccnc2)cc1)Nc1ccc(CN2CCNCC2)c(C(F)(F)F)c1 | > 10000 nM | 12 nM | 350 nM | – | – | –
CCN1CCC(Cc2ccc(NC(=O)COc3ccc(-c4cccnc4)cc3)cc2C(F)(F)F)CC1 | > 10000 nM | > 10000 nM | > 10000 nM | – | – | –
CC(=O)Nc1ccc(-c2ccc(NCC(=O)Nc3ccc(CN4CCNCC4)c(C(F)(F)F)c3)cc2)cn1 | 880 nM | 32 nM | 3920 nM | 400 nM | 200 nM | IC50 (Cytochrome P450 3A4): 2400 nM; IC50 (Cytochrome P450 2D6): > 20000 nM; Papp [6]: 1.13 ×10⁻⁶ cm/s; solubility thermodynamic at 18 h, 500 µM [7]: 132 µg/mL (≈ 250 µM); IC50 [3]: 240 nM

Second part, led by results:

IC50 (Bcr/Abl fusion protein) | IC50 [1] | IC50 [2] | Compound | GI50 (K562 [4]) | IC50 [5] | other results
3880 nM | 10 nM | 540 nM | CCN1CCN(Cc2ccc(NC(=O)Cc3ccc(Oc4ccncc4)cc3)cc2C(F)(F)F)CC1 | – | – | –
> 10000 nM | > 10000 nM | > 10000 nM | CCN1CCN(Cc2ccc(NC(=O)COc3ccc(-c4ccccn4)cc3)cc2C(F)(F)F)CC1 | – | – | –
> 10000 nM | 11 nM | 350 nM | CCN1CCN(Cc2ccc(NC(=O)CNc3ccc(-c4cccnc4)cc3)cc2C(F)(F)F)CC1 | – | – | –
580 nM | 8 nM | 370 nM | CCN1CCN(Cc2ccc(NC(=O)Cc3ccc(Oc4ccnc(NC)c4)cc3)cc2C(F)(F)F)CC1 | – | – | –
> 10000 nM | 1910 nM | > 10000 nM | CCN1CCN(Cc2ccc(NC(=O)COc3ccc(-c4ccncc4)cc3)cc2C(F)(F)F)CC1 | – | – | –
> 10000 nM | 14 nM | 570 nM | CCN1CCN(Cc2ccc(NC(=O)COc3ccc(-c4cccnc4)cc3)cc2C(F)(F)F)CC1 | > 10000 nM | 98 nM | –
> 10000 nM | > 10000 nM | > 10000 nM | CCN1CCN(Cc2ccc(NC(=O)C(C)Oc3ccc(-c4cccnc4)cc3)cc2C(F)(F)F)CC1 (configuration not stated) | – | – | –
> 10000 nM | 6860 nM | > 10000 nM | CCN1CCN(Cc2ccc(NC(=O)COc3ccc(-c4ccc(C(=O)NC)nc4)cc3)cc2C(F)(F)F)CC1 | – | – | –
> 10000 nM | 760 nM | > 10000 nM | CCN1CCN(Cc2ccc(CC(=O)Nc3ccc(Oc4cc(NC)ncn4)cc3)cc2C(F)(F)F)CC1 | – | – | –
> 10000 nM | 22 nM | 3690 nM | CCN1CCN(Cc2ccc(NC(=O)Cc3ccc(Oc4cc(NC)ncn4)cc3)cc2C(F)(F)F)CC1 | – | – | –
